Results gathered from unrelated publications.
Lines come from different studies, so protocols differ.
DRD4: D(4) dopamine receptor (DRD4, Homo sapiens, UniProt P21917)
HTR5A: 5-hydroxytryptamine receptor 5A (HTR5A, Homo sapiens, UniProt P47898)
PIK3CD: Phosphatidylinositol 4,5-bisphosphate 3-kinase catalytic subunit delta isoform (PIK3CD, Homo sapiens, UniProt O00329)

The EC50 of COc1cc(F)cc2c(N3CCN4c5ccccc5OC[C@@H]4C3)c(C#N)nnc12 (single isomer, unassigned) is reported as > 30000 nM (Metabotropic glutamate receptor 8 (GRM8, Homo sapiens, UniProt O00222); calcium signal; positive allosteric modulator).
CCn1c(-c2nc3ccc(C(=O)N4CCCC(N)C4)cc3n2C)cc2ccccc21 (stereo not drawn) gave an EC50 of > 50100 nM (Nuclear receptor subfamily 1 group I member 2 (NR1I2, Homo sapiens, UniProt O75469); reporter gene; agonist; luciferase).
For COc1ccccc1N1CCN(CCCCN2CCc3ccccc3C2=O)CC1, the Ki was 6 nM (DRD4; ligand displacement; radioligand).
With CCCCCCSC[C@H]1CN(Cc2c[nH]c3c(N)ncnc23)C[C@@H]1O the Ki was 0.085 nM (Aminodeoxyfutalosine nucleosidase (Helicobacter pylori, UniProt Q9ZMY2); enzyme activity; inhibitor; absorbance; pH 7.4).
CC[C@@H]1C(=O)OC[C@@H]1Cc1cncn1C has a Kd of 26500 nM (Cytochrome P450 2E1 (CYP2E1, Homo sapiens, UniProt P05181); binding).
With COc1ccc(CCC2=NCCN2CCc2ccccc2)cc1 the Ki was 501 nM (DRD4; ligand displacement; radioligand).
Cc1ncsc1-c1ccc(CNC(=O)[C@@H]2C[C@@H](O)CN2C(=O)[C@@H](NC(=O)CCCCCCCCCC(=O)N2CCN(CC[C@H](NC(=O)C3(N)CCN(c4ncnc5[nH]ccc45)CC3)c3ccc(Cl)cc3)CC2)C(C)(C)C)cc1 gave a Kd of 360 nM (RAC-beta serine/threonine-protein kinase (AKT2, Homo sapiens, UniProt P31751); binding; competition with immobilised ligand).
With CC1=C(O)C(=O)OC1C (stereo not drawn) the EC50 was 4500 nM (OR8D1 (Homo sapiens, UniProt Q8WZ84, del306-308); cAMP; agonist; luciferase).
The Ki of CC(C)c1nc2cc(OCCCCN3CCN(c4cccc5c4OCCO5)CC3)ccc2s1 is reported as 330 nM (HTR5A; ligand displacement; radioligand).
CC(=O)N[C@@H](Cc1ccccc1)C(=O)N1CCC[C@H]1C(=O)N1CCC[C@H]1C(=O)N1CCC[C@H]1C(=O)N1CCC[C@H]1C(=O)O has a Kd of 800000 nM (Vasodilator-stimulated phosphoprotein (VASP, Homo sapiens, UniProt P50552); binding; fluorescence).
With CS(=O)(=O)C1(CNCc2ccc(Cl)c3cccnc23)CC1 the Ki was 126 nM (HTR5A; ligand displacement; radioligand).
The Ki of CCCCN1CCC(COC(=O)c2ccc(N)c(OCF)c2)CC1 is reported as > 10000 nM (HTR5A; cell-free assay; radioligand).
For O=C1c2ccccc2CCN1CCCCN1CCN(c2ccccn2)CC1, the Ki was 14.5 nM (DRD4; ligand displacement; radioligand).
Cc1cnc(-c2ccc(-c3ccc(NC(=O)Nc4c(F)cc(F)cc4F)cc3F)c3c2C(=O)NC3)[nH]1 has a Kd of 0.8 nM (Mast/stem cell growth factor receptor Kit (KIT, Homo sapiens, UniProt P10721); binding; competition with immobilised ligand).
For CCC(=O)N1CCC(C(=O)N(C)CC(=O)N2CCN(c3nc(-c4cnc(N)nc4C(F)F)nc(N4CCOCC4)n3)CC2)CC1, the Kd was 4.9 nM (PIK3CD; binding; competition with immobilised ligand).
For CCCCCCCNCCCc1ccc([N+](=O)[O-])cc1, the Ki was 240 nM (DRD4; ligand displacement; radioligand).
With CCC(=O)N1CCC(C(=O)NCC(=O)N2CCN(c3nc(-c4cnc(N)nc4C(F)F)nc(N4CCOCC4)n3)CC2)CC1 the Kd was 1.6 nM (PIK3CD; binding; competition with immobilised ligand).
Clc1ccc(CNC[C@H]2CCn3ccnc3C2)c2ncccc12 gave a Ki of 3240 nM (HTR5A; ligand displacement; radioligand).
